Results on 1 compound are retold here after ChEMBL document CHEMBL5038580 (J Med Chem, 2022).

Residues, ends and D or L forms follow the SMILES beside them. Some results are limits rather than exact numbers.

The test system of experiment [1] is SARS-CoV-2. Put plainly: Antiviral activity against SARS-CoV-2 assessed as inhibition of viral infection in 293T/ACE2 cells preincubated for 30 min followed by cells addition for 12 hrs and complete medium replacement and measured after 48 hrs by luciferase assay. It is filed as functional, organism-based. The conditions noted are these: Severe acute respiratory syndrome coronavirus 2, 293T/ACE2. The procedure, abridged:
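ACE2-293T cells (10^4/well) were plated 12 h before infection. Pseudovirus was mixed with peptides serially diluted in FBS-free DMEM for 30 min at 37 °C and added to the cells. After 12 h the medium was replaced with complete medium and cells were incubated 48 h more. Luciferase activity was read.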

The subject of experiment [2] is SARS-CoV-2. Description: Antiviral activity against SARS-CoV-2 assessed as inhibition of viral infection in Caco-2 cells preincubated for 30 min followed by cells addition for 12 hrs and complete medium replacement and measured after 48 hrs by luciferase assay. It counts as functional, organism-based. The conditions noted are these: Severe acute respiratory syndrome coronavirus 2, Caco-2.

The term IC50 denotes the midpoint of a concentration-inhibition curve. As to `CC[C@H](C)[C@H](NC(C)=O)C(=O)N[C@@H](CCC(=O)O)C(=O)N[C@@H](CCC(=O)O)C(=O)N[C@H](C(=O)N[C@H](C(=O)N[C@@H](CCCCN)C(=O)N[C@@H](CCCCN)C(=O)N[C@H](C(=O)N[C@@H](Cc1c[nH]cn1)C(=O)N[C@@H](Cc1c[nH]cn1)C(=O)N[C@H](C(=O)N[C@@H](CCC(=O)O)C(=O)N[C@@H](CCCNC(=N)N)C(=O)N[C@@H](C)C(=O)N[C@H](C(=O)N[C@@H](CCC(=O)O)C(=O)N[C@@H](C)C(=O)N[C@@H](CCC(N)=O)C(=O)N[C@@H](CCC(N)=O)C(=O)N[C@@H](CCCCN)C(=O)N[C@@H](CC(C)C)C(=O)N[C@@H](CC(C)C)C(=O)N[C@@H](CCC(N)=O)C(=O)N[C@@H](CC(C)C)C(=O)N[C@H](C(=O)N[C@H](C(=O)N[C@@H](Cc1c[nH]c2ccccc12)C(=O)NCC(=O)N[C@H](C(=O)N[C@@H](CCCCN)C(=O)N[C@@H](CCC(N)=O)C(=O)N[C@@H](CC(C)C)C(=O)N[C@@H](CCC(N)=O)C(=O)N[C@@H](C)C(=O)N[C@@H](CCCNC(=N)N)C(=O)N[C@H](C(=O)N[C@@H](CC(C)C)C(N)=O)[C@@H](C)CC)[C@@H](C)CC)C(C)C)[C@@H](C)O)[C@@H](C)CC)[C@@H](C)CC)[C@@H](C)CC)C(C)C)[C@@H](C)CC` (Ac-IEEIVKKIHHIERAIEAQQKLLQLTVWGIKQLQARIL-NH2), the IC50 in the experiment on SARS-CoV-2 [1] and with SARS-CoV-2 [2] was above 20 µM each time.
